These results are taken from ChEMBL document CHEMBL3046112, “Comparative study of antimicrobial peptides to control citrus postharvest decay caused by Penicillium digitatum” (J Agric Food Chem, 2007).

A short description of data set [1]: Toxicity in Homo sapiens (human) RBCs assessed as hemolytic activity at 100 uM. It is filed as cell-based. Conditions: erythrocyte.
The nature of data set [2]: Toxicity in Homo sapiens (human) RBCs assessed as hemolytic activity. It is filed as cell-based. The following applies: erythrocyte.
The test system of data set [3] is Penicillium digitatum. The data set can be described thus: Antimicrobial activity against Penicillium digitatum PHI-26 assessed as inhibition of orange postharvest decay progression progression at 2 uM pre-incubated with fungus for 16 hr measured 7 days post fungal inoculation by orange fruit decay assay. It is filed as functional. The method in brief: (§1)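 Orange fruit inoculation (Navelina, Navelate or Lanelate). Each fruit was wounded about 3 mm deep at four equatorial sites. 5 µL of inoculum (10^4 conidia mL-1 with peptide in water, preincubated 16 h at room temperature) went into each wound. Peptide was tested at 32 µM, from 4 to 64 µM, or from 1 to 4 µM. Fruit was held at 20 °C and 90% RH. Infected wounds were scored at 3, 5 and 7 dpi. Three replicas of five fruits each; Tukey mean separation.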

The test system of data set [4] is Penicillium digitatum. As to the kind of experiment: Antimicrobial activity against Penicillium digitatum PHI-26 assessed as inhibition of orange postharvest decay progression progression at 4 uM pre-incubated with fungus for 16 hr measured 7 days post fungal inoculation by orange fruit decay assay. It is filed as functional, organism-based. The method in brief: as §1

Data set [5] concerns Penicillium digitatum. The data set can be described thus: Fungicidal activity against Penicillium digitatum PHI-26 conidia assessed as reduction in conidia viability at 4 uM incubated for 16 hr by colony count assay relative to untreated control. It is filed as functional. The gist of the method:
(§2)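 P. digitatum conidia (10^4 mL-1) were incubated with peptide (for example 4, 16 or 64 µM) in sterile distilled water for 16 h at room temperature, in triplicate. Samples were then serially diluted and spread on peptide-free PDA to count CFU. Results are given as mean CFU mL-1 ± SD compared with a no-peptide control.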

The subject of data set [6] is Penicillium digitatum. The data set can be described thus: Fungicidal activity against Penicillium digitatum PHI-26 conidia assessed as inhibition of conidia viability incubated for 16 hr by colony count assay. It is filed as functional, organism-based. The gist of the method: as §2
Data set [7] concerns Penicillium digitatum. As to the kind of experiment: Antimicrobial activity against Penicillium digitatum PHI-26 assessed as inhibition of orange postharvest decay progression at 32 uM pre-incubated with fungal conidia for 16 hr by orange fruit decay assay. It is filed as functional, organism-based. The method in brief:
as §1

The subject of the next data set is Escherichia coli. The data set can be described thus: Antimicrobial activity against Escherichia coli DH5[alpha] assessed as microbial growth inhibition after 4 days by microtiter plate assay. It is filed as functional. The following applies: 96 h. The gist of the method: (§3)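 Microtiter dose–response assay, as previously described. Peptide stocks were 1 mM in 5 mM MOPS pH 7. P. digitatum conidia came from 7–10-day PDA cultures grown at 24 °C and were counted with a hematocytometer. Yeast (YPD, 30 °C) and E. coli (LB, 37 °C) were grown to stationary phase and diluted. Growth was read as OD492 in triplicate. MIC: lowest concentration with no growth after 4 days in all independent experiments, each repeated at least three times.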

For a further data set, the system named is Saccharomyces cerevisiae. The data set can be described thus: Antimicrobial activity against Saccharomyces cerevisiae FY1679 assessed as microbial growth inhibition after 4 days by microtiter plate assay. Conditions: FY1679, 96 h. It is filed as functional. The method in brief: as §3
Data set [8] has as its system Penicillium digitatum. The data set can be described thus: Antimicrobial activity against Penicillium digitatum PHI-26 assessed as microbial growth inhibition after 4 days by microtiter plate assay. It is filed as functional. The gist of the method:
as §3

In data set [9] the test system is Penicillium digitatum. The data set can be described thus: Antimicrobial activity against Penicillium digitatum PHI-26 assessed as inhibition of orange postharvest decay progression progression at 32 uM measured 7 days post fungal inoculation by orange fruit decay assay. It is filed as functional, organism-based. The gist of the method:
(§4)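 Navelina sweet oranges were wounded about 3 mm deep at four equatorial sites. Each wound received 5 µL of 10^4 conidia mL-1 of PHI-26 mixed with peptide in water, inoculated either at once or after 16 h at room temperature. There were three replicas of five fruits, held at 20 °C and 90% RH. Infected wounds were scored at 3, 5 and 7 dpi as mean % ± SD, with Tukey separation.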

Data set [10] has as its system Penicillium digitatum. As to the kind of experiment: Antimicrobial activity against Penicillium digitatum PHI-26 assessed as inhibition of orange postharvest decay progression at 32 uM by orange fruit decay assay. It is filed as functional, organism-based. The method in brief: as §4

In brackets after ≈: the same amount, converted by molar mass. Activity calls are given as the source filed them. The rule behind the calls is not given here.

With `CC(=O)N[C@@H](Cc1cnc[nH]1)C(=O)N[C@@H](CCCNC(=N)N)C(=O)N[C@@H](CCCCN)C(=O)N[C@@H](CCCCN)C(=O)N[C@@H](Cc1c[nH]c2ccccc12)C(=O)N[C@@H](Cc1ccccc1)C(=O)N[C@@H](Cc1c[nH]c2ccccc12)C(N)=O`, the Activity result in [1] and in data set [2] was “Non-toxic” in each case. Besides, the inhibition at 2 µM in the data set with Penicillium digitatum [3] was greater than 50%. Moreover, the inhibition result in the data set with Penicillium digitatum [4], with Penicillium digitatum [6] and in the data set on Penicillium digitatum [7] was “Active” each time. For the same compound, in the data set on Penicillium digitatum [5], the “fold change (FC)” value turned out to be 2. The minimum inhibitory concentration (MIC) with Escherichia coli came to 16 µM (≈ 18.1 µg/mL); with Saccharomyces cerevisiae, 16 µM (≈ 18.1 µg/mL); with Penicillium digitatum [8] (PHI-26, 96 h) it was 4 µM (≈ 4.51 µg/mL).

Take `CC(=O)N[C@@H](CCCNC(=N)N)C(=O)N[C@@H](CCCNC(=N)N)C(=O)N[C@@H](CCCCN)C(=O)N[C@@H](CCCCN)C(=O)N[C@@H](Cc1c[nH]c2ccccc12)C(=O)N[C@@H](Cc1ccccc1)C(=O)N[C@@H](Cc1c[nH]c2ccccc12)C(N)=O`: the Activity entry in data set [1] and in [2] was “Non-toxic” in each case. The inhibition result in the data set with Penicillium digitatum [4], with Penicillium digitatum [6] and in the data set with Penicillium digitatum [7] was “Active” in each case. Also, the “fold change (FC)” value in the data set with Penicillium digitatum [5] was determined as 2. For the same compound, the MIC with Escherichia coli was 8 µM (≈ 9.18 µg/mL); in the data set with Saccharomyces cerevisiae it was 16 µM (≈ 18.4 µg/mL); in the data set on Penicillium digitatum [8] (PHI-26, 96 h), 4 µM (≈ 4.59 µg/mL).

`CC(=O)N[C@H](CCCNC(=N)N)C(=O)N[C@H](CCCNC(=N)N)C(=O)N[C@H](CCCCN)C(=O)N[C@H](CCCCN)C(=O)N[C@H](Cc1c[nH]c2ccccc12)C(=O)N[C@H](Cc1ccccc1)C(=O)N[C@H](Cc1c[nH]c2ccccc12)C(N)=O`: in the data set with Penicillium digitatum [8], the MIC entry is “Active”.

For `CC(=O)N[C@H](Cc1cnc[nH]1)C(=O)N[C@H](CCCNC(=N)N)C(=O)N[C@H](CCCCN)C(=O)N[C@H](CCCCN)C(=O)N[C@H](Cc1c[nH]c2ccccc12)C(=O)N[C@H](Cc1ccccc1)C(=O)N[C@H](Cc1c[nH]c2ccccc12)C(N)=O`, the MIC result with Penicillium digitatum [8] was “Active”.

`CC[C@H](C)[C@H](NC(C)=O)C(=O)N[C@@H](CC(C)C)C(=O)N1CCC[C@H]1C(=O)N[C@@H](Cc1c[nH]c2ccccc12)C(=O)N[C@@H](CCCCN)C(=O)N[C@@H](Cc1c[nH]c2ccccc12)C(=O)N1CCC[C@H]1C(=O)N[C@@H](Cc1c[nH]c2ccccc12)C(=O)N[C@@H](Cc1c[nH]c2ccccc12)C(=O)N1CCC[C@H]1C(=O)N[C@@H](Cc1c[nH]c2ccccc12)C(=O)N[C@@H](CCCNC(=N)N)C(=O)N[C@@H](CCCNC(=N)N)C(N)=O` [Indolicidin]: the inhibition entry with Penicillium digitatum [4], in the data set with Penicillium digitatum [5] and in the data set on Penicillium digitatum [6] was “Active” each time.

For the compound `CC[C@H](C)[C@H](NC(=O)[C@H](CCCCN)NC(=O)[C@H](CCCCN)NC(=O)[C@H](Cc1ccccc1)NC(=O)[C@H](CC(C)C)NC(=O)[C@H](CCCCN)NC(=O)[C@@H](N)CCCCN)C(=O)N[C@@H](CC(C)C)C(=O)N[C@@H](CCCCN)C(=O)N[C@@H](Cc1ccccc1)C(=O)N[C@@H](CC(C)C)C(N)=O` [KKLFKKILKFL-NH2], in data set [2], the Activity result is listed as “Toxic”. Further, the inhibition result with Penicillium digitatum [5] and in the data set on Penicillium digitatum [6] was “Active” each time. Moreover, the minimal inhibitory concentration (MIC) is 4 µM (≈ 5.62 µg/mL) with Escherichia coli; 16 µM (≈ 22.5 µg/mL) with Saccharomyces cerevisiae; 4 µM (≈ 5.62 µg/mL) in the data set with Penicillium digitatum [8] (PHI-26, 96 h).

Regarding `CC[C@H](C)[C@H](NC(=O)[C@H](CCCCN)NC(=O)[C@H](CCCCN)NC(=O)[C@H](Cc1ccccc1)NC(=O)[C@H](CC(C)C)NC(=O)[C@H](CCCCN)NC(=O)[C@@H](N)CCCCN)C(=O)N[C@@H](CC(C)C)C(=O)N[C@@H](CCCCN)C(=O)N[C@H](C(=O)N[C@@H](CC(C)C)C(N)=O)C(C)C` [KKLFKKILKVL-NH2], the Activity entry in [2] was “Toxic”. The inhibition entry in the data set on Penicillium digitatum [5] and in the data set with Penicillium digitatum [6] was “Active” throughout. The minimal inhibitory concentration (MIC) in the data set on Escherichia coli was 4 µM (≈ 5.43 µg/mL); in the data set on Saccharomyces cerevisiae, 16 µM (≈ 21.7 µg/mL); in the data set with Penicillium digitatum [8] (PHI-26, 96 h) it was 4 µM (≈ 5.43 µg/mL).

Turning to `CC[C@H](C)[C@H](NC(=O)CN)C(=O)NCC(=O)N[C@@H](C)C(=O)N[C@H](C(=O)N[C@@H](CC(C)C)C(=O)N[C@@H](CCCCN)C(=O)N[C@H](C(=O)N[C@@H](CC(C)C)C(=O)N[C@H](C(=O)N[C@H](C(=O)NCC(=O)N[C@@H](CC(C)C)C(=O)N1CCC[C@H]1C(=O)N[C@@H](C)C(=O)N[C@@H](CC(C)C)C(=O)N[C@H](C(=O)N[C@@H](CO)C(=O)N[C@@H](Cc1c[nH]c2ccccc12)C(=O)N[C@H](C(=O)N[C@@H](CCCCN)C(=O)N[C@@H](CCCNC(=N)N)C(=O)N[C@@H](CCCCN)C(=O)N[C@@H](CCCNC(=N)N)C(=O)N[C@@H](CCC(N)=O)C(=O)N[C@@H](CCC(N)=O)C(N)=O)[C@@H](C)CC)[C@@H](C)CC)[C@@H](C)O)[C@@H](C)O)C(C)C)C(C)C` [MELITTIN], the Activity result in data set [2] is given as “Toxic”. Also, the inhibition entry in the data set on Penicillium digitatum [4], in the data set with Penicillium digitatum [5], in the data set with Penicillium digitatum [6], in the data set with Penicillium digitatum [7] and in the data set with Penicillium digitatum [10] was “inactive” each time. Also, in the data set with Penicillium digitatum [9], the inhibition entry was “Active”. Moreover, the MIC was determined as 16 µM (≈ 45.5 µg/mL) with Saccharomyces cerevisiae and 2 µM (≈ 5.69 µg/mL) in the data set with Penicillium digitatum [8] (PHI-26, 96 h).

Take Ac-RFWWFRRR-NH2: in data set [1], the Activity entry is listed as “Non-toxic”. Moreover, the inhibition result in the data set with Penicillium digitatum [4], with Penicillium digitatum [6], in the data set with Penicillium digitatum [7] and in the data set on Penicillium digitatum [10] was “Active” each time. For the same compound, the “fold change (FC)” value in the data set with Penicillium digitatum [5] came to 2. Besides, the minimal inhibitory concentration (MIC) worked out at 8 µM in the data set with Escherichia coli; 32 µM in the data set on Saccharomyces cerevisiae; 4 µM in the data set on Penicillium digitatum [8] (PHI-26, 96 h).

Regarding Ac-RKKWFW-NH2, the Activity result in data set [1] and in [2] was “Non-toxic” in each case. Also, in the data set on Penicillium digitatum [5], the “fold change (FC)” value amounted to 2. The inhibition result in the data set with Penicillium digitatum [6] and with Penicillium digitatum [7] was “Active” throughout. The MIC in the data set on Escherichia coli was 32 µM; with Saccharomyces cerevisiae it was 32 µM; with Penicillium digitatum [8] (PHI-26, 96 h), 4 µM.
